Experimental data from different studies.
Compare with care: the assays were run in different laboratories.
Target: Serine/threonine-protein kinase Nek6 (NEK6, Homo sapiens, UniProt Q9HC98)
Read-out: enzyme activity
Mode: inhibitor

CC(C)(C)c1nc(-c2cccc(NS(=O)(=O)c3c(F)cccc3F)c2F)c(-c2ccnc(N)n2)s1  remaining activity (radiometric; 1 µM): 99%
Oc1cccc(-c2nc(N3CCOCC3)c3oc4ncccc4c3n2)c1  remaining activity (10 µM): 87%
Nc1nc(NC2CCCCC2)sc1C(=O)c1ccccc1  remaining activity (10 µM): 113%
CCCOc1ccc(OC)c(F)c1C(=O)c1ccc(C(=O)N[C@@H]2CNC[C@H]2NC(=O)c2ccc3[nH]ncc3c2)cc1  remaining activity (10 µM): 96%
CCN(CC)CCNC(=O)c1c(C)[nH]c(/C=C2\C(=O)Nc3ccc(F)cc32)c1C  remaining activity (0.1 µM): 99%
COc1cc(Cl)c(C(=O)N[C@@H](CN[C@H]2CC[C@@H](N)CC2)Cc2ccc(C#N)cc2)cc1-c1ccc(CN[C@H](C)c2ccc(C)cc2)o1  remaining activity (1 µM): 111%
Cc1[nH]c(/C=C2\C(=O)Nc3ccc(F)cc32)c(C)c1C(=O)N[C@H]1CCN(C(=O)N(C)C)C1  remaining activity (1 µM): 126%
Nc1nc(Nc2ccccc2)sc1C(=O)c1c(F)cccc1F  remaining activity (10 µM): 97%
Cc1sc(C(=O)NC2COC2)cc1-n1cc(NC(=O)Nc2c(F)cccc2Cl)cn1  remaining activity (10 µM): 92.7%
FC(F)c1nc2ccccc2n1-c1nc(N2CCOCC2)nc(N2CCOCC2)n1  remaining activity (10 µM): 83%
COc1cc(Nc2cnc(C#N)c(O[C@H](C)CN(C)C)n2)ncc1-c1cnn(C)c1  remaining activity (radiometric; 10 µM): 96%
Cc1ccc(Nc2nccc(N(C)c3ccc4c(C)n(C)nc4c3)n2)cc1S(N)(=O)=O  remaining activity (0.5 µM): 96.1%
